Assay results: ChEMBL document CHEMBL2384958, “Potential of lichen secondary metabolites against Plasmodium liver stage parasites with FAS-II as the potential target” (J Nat Prod, 2013)
In brackets after ≈: the same amount, converted by molar mass. Activity calls are given as the source filed them. No cut-off for these calls is given here.

How the values were obtained:
[1] = system: Plasmodium berghei; test: Antiplasmodial activity against liver stage of Plasmodium berghei ANKA expressing GFP infected in human Huh7.5 cells assessed as decrease in size at 10 uM after 48 hrs by immunofluorescence analysis; format: functional, organism-based; conditions: Huh-7
In short: (§1)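 HuH7.5 cells (50 000/well, chambered slides) were infected with 33 000 freshly dissected P. berghei GFP sporozoites and incubated 48 h with compound or 0.1% DMSO. Cells were fixed in 10% neutral buffered formalin and stained with mouse anti-Plasmodium HSP70 (FITC) plus Hoechst. Parasite size was imaged by fluorescence microscopy with a 40× objective.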

[2] = system: Mycobacterium tuberculosis; test: Antimycobacterial activity against Mycobacterium tuberculosis ATCC 27294; format: functional
[3] = Inhibition of Plasmodium falciparum FabI using crotonoyl-CoA as substrate preincubated for 10 mins prior to substrate addition
[4] = system: Plasmodium berghei; test: Antiplasmodial activity against liver stage of Plasmodium berghei ANKA expressing GFP infected in human Huh7.5 cells assessed as decrease in size at 1 uM after 48 hrs by immunofluorescence analysis; format: functional, organism-based; conditions: Huh-7; in short: as §1
[5] = Inhibition of Staphylococcus aureus FabI using dodecenoyl ACP at pH 7.8
[6] = Inhibition of Plasmodium falciparum FabG using acetoacetyl-CoA as substrate
[7] = system: Escherichia coli; test: Antibacterial activity against Escherichia coli ATCC 8739; format: functional, organism-based; conditions: ATCC 8739, ATCC 8739
In short: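 E. coli ATCC 8739 whole cells tested in triplicate by a previously reported method. Compounds were fully solubilized beforehand, with brief agitation or sonication used for DMSO solutions at high test concentrations (>120 μM).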

[8] = Inhibition of Mycobacterium tuberculosis FabI using 2-dodecenoyl-CoA as substrate at pH 6.8
[9] = molecular target: T1, Enoyl-[acyl-carrier-protein] reductase [NADH] FabI (Escherichia coli K-12, UniProt P0AEK4); test: Inhibition of Escherichia coli FabI using 2-dodecenoyl-CoA as substrate at pH 8
T1 sequence (P0AEK4 whole entry): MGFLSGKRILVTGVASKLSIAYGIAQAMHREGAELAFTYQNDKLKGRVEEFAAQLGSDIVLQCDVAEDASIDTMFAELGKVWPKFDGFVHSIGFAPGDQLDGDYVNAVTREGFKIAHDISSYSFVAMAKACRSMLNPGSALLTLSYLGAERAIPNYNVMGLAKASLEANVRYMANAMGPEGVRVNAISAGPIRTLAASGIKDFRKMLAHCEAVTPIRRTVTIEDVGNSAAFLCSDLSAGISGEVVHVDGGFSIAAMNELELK

[10] = organism: Danio rerio; test: Hepatotoxicity in zebrafish larva expressing fabp10a:DsRed2 assessed as change in liver size at 0.3 uM measured at 6 days postfertilization by fluorescence microscopic analysis; format: toxicity, organism-based; conditions: in vivo, 144 h
In short: (§2)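 Transgenic fabp10a:DsRed2 zebrafish were raised at 28.5 °C on a 14 h light/10 h dark cycle. Larvae were sorted at 3 dpf for liver fluorescence and exposed to compounds at 10 per well, with 1% DMSO controls. General and heart toxicity were checked at 4 dpf, dosing went up to the maximum-tolerated concentration, and five liver phenotypes were scored at 6 dpf by fluorescence microscopy.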

[11] = system: Plasmodium berghei; test: Antiplasmodial activity against liver stage of Plasmodium berghei ANKA expressing GFP infected in human Huh7.5 cells assessed as reduction in PB18S gene expression after 48 hrs by qRT-PCR analysis; format: functional, organism-based; conditions: Huh-7, 48 h
In short: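 HuH7.5 cells infected with freshly dissected P. berghei GFP sporozoites (30 000 per 60 000 cells); 48 h culture with compounds (10 to 100 μM) at 37 °C, media changed every 24 h. Total RNA extracted, DNase treated; PB18S expression normalized to DMSO controls; IC50 estimated; atovaquone positive control.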

[12] = organism: Danio rerio; test: Toxicity in zebrafish larva measured at 4 days postfertilization; format: organism-based; conditions: in vivo, 96 h
In short: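 Transgenic fabp10a:DsRed2 larvae raised at 28.5 °C (14 h light/10 h dark), sorted for liver fluorescence at 3 dpf and exposed to compounds, 10 larvae per well; general and heart toxicity checked at 4 dpf to set maximum-tolerated concentration.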

[13] = Inhibition of Plasmodium falciparum FabZ using crotonoyl-CoA as substrate preincubated for 10 mins prior to substrate addition
[14] = Cytotoxicity against human Huh7.5 cells after 24 hrs by Cell-titerGlo luminescence assay; format: cell-based; conditions: Huh-7, 24 h
In short: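 HuH7.5 human hepatoma cells (30 000/well) in advanced DMEM complete medium were exposed to compounds for 24 h, or to 0.1% DMSO as reference. Viability was read by CellTiter-Glo luminescence.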

[15] = system: KB; test: Cytotoxicity against human KB cells after 72 hrs by Alamar Blue assay; format: functional, cell-based
[16] = system: Plasmodium falciparum; test: Antiplasmodial activity against blood stage of chloroquine and pyrimethamine-resistant Plasmodium falciparum K1 after 48 hrs by [3H]-hypoxanthine incorporation assay; format: functional, organism-based
In short: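 0.4% parasitemia in assay medium with 15 μM hypoxanthine; compounds incubated 48 h before 3H-hypoxanthine added; run in duplicate.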

[17] = organism: Danio rerio; test: Hepatotoxicity in zebrafish larva expressing fabp10a:DsRed2 assessed as change in liver size at 3.6 to 60.2 uM measured at 6 days postfertilization by fluorescence microscopic analysis relative to control; format: toxicity, organism-based; conditions: in vivo, 144 h; in short: as §2
[18] = organism: Danio rerio; test: Hepatotoxicity in zebrafish larva expressing fabp10a:DsRed2 assessed as reduction in liver size at 60.2 uM measured at 6 days postfertilization by fluorescence microscopic analysis; format: toxicity, organism-based; conditions: in vivo, 144 h; in short: as §2
[19] = system: Plasmodium berghei; test: microbe, parasite or virus in culture; conditions: Huh-7
[20] = system: Plasmodium; test: Antiplasmodial activity against blood stage of Plasmodium; format: functional
In short: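 P. falciparum K1 (chloroquine/pyrimethamine-resistant) culture with 3H-hypoxanthine incorporation read-out, run in duplicate. Assay medium held 15 μM hypoxanthine, parasitemia 0.4%, and compounds were incubated 48 h before 3H-hypoxanthine was added.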

[21] = system: Plasmodium berghei; test: microbe, parasite or virus in culture; conditions: ANKA, HepG2
[22] = organism: Danio rerio; test: Hepatotoxicity in zebrafish larva expressing fabp10a:DsRed2 assessed as enlargement of liver at 15.5 uM measured at 6 days postfertilization by fluorescence microscopic analysis; format: toxicity, organism-based; conditions: in vivo, 144 h; in short: as §2
[23] = system: Staphylococcus aureus; test: Antibacterial activity against Staphylococcus aureus ATCC 6538; format: functional
In short: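 S. aureus ATCC 6538 whole cells tested in triplicate by a previously reported method. Compounds were fully solubilized beforehand, with brief agitation or sonication for high test concentrations (>120 μM) in DMSO.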

| SMILES | Activity [1] | MIC [2] | IC50 [3] | IC50 [5] | IC50 [6] | IC50 [7] | IC50 [9] | IC50 [11] | MTD [12] | IC50 [13] | IC50 [14] | IC50 [15] | IC50 [16] | Activity [17] | also measured |
| --- | --- | --- | --- | --- | --- | --- | --- | --- | --- | --- | --- | --- | --- | --- | --- |
| CC(=O)C1=C(O)C=C2Oc3c(C(C)=O)c(O)c(C)c(O)c3[C@@]2(C)C1=O [(+)-USNIC ACID] | Active | 15.1 µM (≈ 5.2 µg/mL) | > 200 µM | 190 µM | > 200 µM | > 64 µM | 47 µM | 2.3 µM | 0.3 µM | > 200 µM | > 100 µM |  |  |  | Activity [4]: Active; IC50 [8]: 190 µM; Activity [10]: Non-toxic |
| COc1cc(C)c(C(=O)Oc2cc(C)c(C(=O)O)c(O)c2)c(O)c1 [EVERNIC ACID] | inactive |  | 36.1 µM | 170 µM | > 200 µM | > 64 µM | 90 µM | 77.3 µM | 60.2 µM | 10.7 µM | > 100 µM | 190 µM | 142 µM | >= 40% | Activity [18]: Toxic |
| COc1cc(NC(C)CCCN)c2ncccc2c1 (centres undefined) [PRIMAQUINE] |  |  |  |  |  |  |  |  |  |  |  |  |  |  | IC50 [19]: 7.5 µM; IC50 [20]: 1.4 µM; IC50 [21]: 7.5 µM |
| COc1cc(C(=O)O)c2c(c1C)OC(=O)c1c(C)cc(O)c(C=O)c1O2 [PSOROMIC ACID] | inactive | 123 µM (≈ 44 µg/mL) | 71.4 µM | > 200 µM | 183 µM | > 64 µM | > 200 µM | 31.6 µM | 3.6 µM | 35.2 µM | > 100 µM | 31.6 µM | 29.2 µM | >= 40% |  |
| COC(=O)/C(=C1/OC(=O)C(c2ccccc2)=C1O)c1ccccc1 [VULPINIC ACID] | Active |  | > 140 µM | 90 µM | > 200 µM | > 64 µM | 84 µM | 10.2 µM | 15.5 µM | 20.5 µM | > 100 µM |  | 48.5 µM | >= 40% | Activity [22]: Toxic; MIC [23]: 32 µM (≈ 10.3 µg/mL) |
